According to ChEMBL document CHEMBL2311328, “Molecular docking and synthesis of novel quinazoline analogues as inhibitors of transcription factors NF-κB activation and their anti-cancer activities” (2013):
Calls of active or inactive are those of the source. The rule behind the calls is not given here.

Tests used:
[1] = system: HepG2; assay: Inhibition of TNFalpha-induced NFkappaB (unknown origin)-dependent transcriptional activity expressed in human HepG2 cells at 1 uM incubated for 1 hr prior to TNFalpha induction measured after 6 hrs by dual-luciferase reporter gene assay; assay type: cell-based
In short: (§1)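 HepG2 cells in DMEM with 10% FBS were lipofectamine-transfected with 10 ng/well pGL4.32 NF-κB-Luc plus Renilla control. Compound in DMSO was given in fresh medium for 1 h at 37 °C, then TNFα (final 20 ng/ml) for 6 h. Cells were lysed in passive lysis buffer. Firefly light units were normalized to Renilla; one-way ANOVA.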

[2] = system: HepG2; assay: Cytotoxicity against human HepG2 cells assessed as cellular growth at 50 uM incubated for 1 hr prior to TNF alpha stimulation measured after 48 hrs by SRB assay; assay type: functional
In short: (§2)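 HepG2 cells in DMEM with 10% FBS and penicillin/streptomycin were allowed to adhere 24 h, and a T0 plate was fixed. Compound was given for 1 h at 37 °C, with or without 20 ng/ml TNFα, then 48 h more. Cells were stained with 0.4% SRB for 30 min at RT, washed in 1% acetic acid, and solubilized in 10 mM Tris. OD read at 515 nm; one-way ANOVA.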

[3] = system: HepG2; assay: Cytotoxicity against human HepG2 cells assessed as cellular growth at 50 uM after 48 hrs by SRB assay in absence of TNFalpha; assay type: functional; in short: as §2
[4] = system: SNB-19; assay: Cytotoxicity against human SNB19 cells after 48 hrs by SRB assay; assay type: functional; conditions: SNB-19, 48 h
In short: (§3)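 Screened by the NCI Developmental Therapeutics Program in dose-response format. GI50 was determined by the sulforhodamine B protocol.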

[5] = system: SN12C; assay: Cytotoxicity against human SN12C cells after 48 hrs by SRB assay; assay type: functional; in short: as §3
[6] = system: HCT-15; assay: Cytotoxicity against human HCT15 cells after 48 hrs by SRB assay; assay type: functional; conditions: HCT-15, 48 h; in short: as §3
[7] = Cytotoxicity against human NCI-ADR-RES cells after 48 hrs by SRB assay; assay type: functional; in short: as §3
[8] = system: KM12; assay: Cytotoxicity against human KM12 cells after 48 hrs by SRB assay; assay type: functional; conditions: KM12, 48 h; in short: as §3
[9] = system: IGROV-1; assay: Cytotoxicity against human IGROV1 cells after 48 hrs by SRB assay; assay type: functional; conditions: IGROV-1, 48 h; in short: as §3
[10] = system: PC-3; assay: Cytotoxicity against human PC3 cells after 48 hrs by SRB assay; assay type: functional; conditions: PC-3, 48 h; in short: as §3
[11] = system: A498; assay: Cytotoxicity against human A498 cells after 48 hrs by SRB assay; assay type: functional; conditions: A498, 48 h; in short: as §3
[12] = system: UACC-257; assay: Cytotoxicity against human UACC257 cells after 48 hrs by SRB assay; assay type: functional; conditions: UACC-257, 48 h; in short: as §3
[13] = system: TK-10; assay: Cytotoxicity against human TK10 cells after 48 hrs by SRB assay; assay type: functional; conditions: TK-10, 48 h; in short: as §3
[14] = system: T47D; assay: Cytotoxicity against human T47D cells after 48 hrs by SRB assay; assay type: functional; in short: as §3
[15] = system: UO-31; assay: Cytotoxicity against human UO31 cells after 48 hrs by SRB assay; assay type: functional; conditions: UO-31, 48 h; in short: as §3
[16] = system: OVCAR-8; assay: Cytotoxicity against human OVCAR8 cells after 48 hrs by SRB assay; assay type: functional; conditions: OVCAR-8, 48 h; in short: as §3
[17] = system: DU-145; assay: Cytotoxicity against human DU145 cells after 48 hrs by SRB assay; assay type: functional; conditions: DU-145, 48 h; in short: as §3
[18] = system: SF-268; assay: Cytotoxicity against human SF268 cells after 48 hrs by SRB assay; assay type: functional; conditions: SF-268, 48 h; in short: as §3
[19] = system: SW-620; assay: Cytotoxicity against human SW620 cells after 48 hrs by SRB assay; assay type: functional; conditions: SW-620, 48 h; in short: as §3
[20] = system: MCF7; assay: Cytotoxicity against human MCF7 cells after 48 hrs by SRB assay; assay type: functional; conditions: MCF7, 48 h; in short: as §3
[21] = system: Malme-3M; assay: Cytotoxicity against human MALME-3M cells after 48 hrs by SRB assay; assay type: functional; in short: as §3
[22] = system: HCT-116; assay: Cytotoxicity against human HCT116 cells after 48 hrs by SRB assay; assay type: functional; conditions: HCT-116, 48 h; in short: as §3
[23] = system: UACC-62; assay: Cytotoxicity against human UACC62 cells after 48 hrs by SRB assay; assay type: functional; conditions: UACC-62, 48 h; in short: as §3
[24] = system: SF-539; assay: Cytotoxicity against human SF539 cells after 48 hrs by SRB assay; assay type: functional; conditions: SF-539, 48 h; in short: as §3
[25] = system: SF-295; assay: Cytotoxicity against human SF295 cells after 48 hrs by SRB assay; assay type: functional; conditions: SF-295, 48 h; in short: as §3
[26] = system: OVCAR-3; assay: Cytotoxicity against human OVCAR3 cells after 48 hrs by SRB assay; assay type: functional; conditions: OVCAR-3, 48 h; in short: as §3
[27] = system: SK-MEL-2; assay: Cytotoxicity against human SK-MEL-2 cells after 48 hrs by SRB assay; assay type: functional; conditions: SK-MEL-2, 48 h; in short: as §3
[28] = system: CAKI-1; assay: Cytotoxicity against human Caki1 cells after 48 hrs by SRB assay; assay type: functional; conditions: CAKI-1, 48 h; in short: as §3
[29] = system: SK-MEL-28; assay: Cytotoxicity against human SK-MEL-28 cells after 48 hrs by SRB assay; assay type: functional; conditions: SK-MEL-28, 48 h; in short: as §3
[30] = system: 786-0; assay: Cytotoxicity against human 786-0 cells after 48 hrs by SRB assay; assay type: functional; conditions: 786-0, 48 h; in short: as §3
[31] = system: BT-549; assay: Cytotoxicity against human BT549 cells after 48 hrs by SRB assay; assay type: functional; conditions: BT-549, 48 h; in short: as §3
[32] = system: LOX IMVI; assay: Cytotoxicity against human LOXIMVI cells after 48 hrs by SRB assay; assay type: functional; in short: as §3
[33] = system: COLO 205; assay: Cytotoxicity against human COLO205 cells after 48 hrs by SRB assay; assay type: functional; conditions: COLO 205, 48 h; in short: as §3
[34] = system: U-251; assay: Cytotoxicity against human U251 cells after 48 hrs by SRB assay; assay type: functional; conditions: U-251, 48 h; in short: as §3
[35] = system: HCC 2998; assay: Cytotoxicity against human HCC2998 cells after 48 hrs by SRB assay; assay type: functional; conditions: HCC 2998, 48 h; in short: as §3
[36] = system: M14; assay: Cytotoxicity against human M14 cells after 48 hrs by SRB assay; assay type: functional; conditions: M14, 48 h; in short: as §3
[37] = system: RXF 393; assay: Cytotoxicity against human RXF393 cells after 48 hrs by SRB assay; assay type: functional; conditions: RXF 393, 48 h; in short: as §3
[38] = Cytotoxicity against human SKOC3 cells after 48 hrs by SRB assay; assay type: functional; conditions: SKOC3, 48 h; in short: as §3
[39] = system: MDA-MB-231; assay: Cytotoxicity against human MDA-MB-231 cells after 48 hrs by SRB assay; assay type: functional; conditions: MDA-MB-231, 48 h; in short: as §3
[40] = system: OVCAR-4; assay: Cytotoxicity against human OVCAR4 cells after 48 hrs by SRB assay; assay type: functional; conditions: OVCAR-4, 48 h; in short: as §3
[41] = system: Hs-578T; assay: Cytotoxicity against human Hs578T cells after 48 hrs by SRB assay; assay type: functional; in short: as §3
[42] = system: MDA-MB-435; assay: Cytotoxicity against human MDA-MB-435 cells after 48 hrs by SRB assay; assay type: functional; conditions: MDA-MB-435, 48 h; in short: as §3
[43] = system: SNB-75; assay: Cytotoxicity against human SNB75 cells after 48 hrs by SRB assay; assay type: functional; conditions: SNB-75, 48 h; in short: as §3
[44] = system: HepG2; assay: Inhibition of TNFalpha-induced NFkappaB (unknown origin)-dependent transcriptional activity expressed in human HepG2 cells at 0.1 to 10 uM incubated for 1 hr prior to TNFalpha induction measured after 6 hrs by dual-luciferase reporter gene assay; assay type: cell-based; in short: as §1

Oc1ccccc1CN1CCN(c2nc(-c3ccccc3)nc3ccccc23)CC1
inhibition [1]: Active
Activity [2]: 13%
Activity [3]: 14.6%

Oc1ccc(Br)cc1CN1CCN(c2nc(-c3ccccc3)nc3ccccc23)CC1
inhibition [1]: Active
Activity [2]: 13%
Activity [3]: 15.5%

c1ccc(CN2CCN(c3nc(-c4ccccc4)nc4ccccc34)CC2)cc1
inhibition [1]: Active
Activity [2]: 13.7%
Activity [3]: 30.7%

c1ccc2c(NCCc3c[nH]c4ccccc34)ncnc2c1
GI50 [4]: 50.1 µM
GI50 [5]: 30.2 µM
GI50 [6]: 24 µM
GI50 [7]: 5.6 µM
GI50 [8]: 19.1 µM
GI50 [9]: 14.1 µM
GI50 [10]: 19.5 µM
GI50 [11]: 2800 nM
GI50 [12]: 9.8 µM
GI50 [13]: 20.4 µM
inhibition [1]: Active
GI50 [14]: 12 µM
GI50 [15]: 14.5 µM
GI50 [16]: 5.5 µM
Activity [2]: -30%
GI50 [17]: 27.5 µM
GI50 [18]: 34.7 µM
GI50 [19]: 41.7 µM
GI50 [20]: 11.2 µM
GI50 [21]: 29.5 µM
GI50 [22]: 6.3 µM
GI50 [23]: 14.1 µM
GI50 [24]: 39.8 µM
GI50 [25]: 3.5 µM
GI50 [26]: 19.1 µM
GI50 [27]: 30.9 µM
GI50 [28]: 2200 nM
Activity [3]: -22.3%
GI50 [29]: 25.1 µM
GI50 [30]: 33.9 µM
GI50 [31]: 12.3 µM
GI50 [32]: 15.5 µM
GI50 [33]: 28.2 µM
GI50 [34]: 30.9 µM
GI50 [35]: 26.3 µM
GI50 [36]: 24.6 µM
GI50 [37]: 30.9 µM
GI50 [38]: 58.9 µM
GI50 [39]: 21.9 µM
GI50 [40]: 1500 nM
GI50 [41]: 60.3 µM
GI50 [42]: 10.2 µM
GI50 [43]: 22.9 µM

Oc1ccccc1CN1CCN(c2ncnc3ccccc23)CC1
inhibition [1]: Active
Activity [2]: -26%
Activity [3]: -21.7%

Nc1ccc2ncnc(NCCc3ccc(Oc4ccccc4)cc3)c2c1
inhibition [44]: Active
